≈ marks a conversion by molar mass, not a printed value.

Data set [1] has as its system Plasmodium yoelii. In words: Antiplasmodial activity as reduced parasitaemia against chloroquine-resistant Plasmodium yoelii N67 infected Swiss mice (Mus musculus) at 10 mg/kg/day peroral dose after 4 days. It counts as functional. On the set-up: scale not given: the % may be the effect or the level left. Conditions: route oral. The essentials: (§1)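 Swiss mice inoculated on day 0 with 1×10⁶ P. yoelii N-67 parasitized RBC. […] Parasitaemia read from thin blood smears. Percent suppression calculated from the group mean against untreated infected controls.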

The test system of data set [2] is Plasmodium yoelii. In words: Antiplasmodial activity as reduced parasitaemia against chloroquine-resistant Plasmodium yoelii N67 infected Swiss mice (Mus musculus) at 10 mg/kg/day peroral dose over 10 days. It counts as functional. On the set-up: scale not given: the % may be the effect or the level left. Conditions: route oral. The essentials: as §1
Data set [3] is described as follows: Selectivity index, ratio of IC50 for african green monkey (Cercopithecus aethiops) Vero cells to IC50 for Plasmodium falciparum 3D7. Format: toxicity, cell-based. Conditions: read-out: Ratio IC50. The essentials:
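P. falciparum 3D7 was tested by SYBR Green I fluorescence at 0.5% parasitaemia: two-fold dilutions from 500 ng/mL (seven concentrations), duplicate wells, 72 h, then lysis buffer with dye. Vero cells (1 × 10⁴/well) got MTT after 72 h with compound. Each IC₅₀ came from non-linear regression dose–response curves; selectivity index is the Vero/3D7 ratio.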

The test system of another data set is Plasmodium falciparum. In words: Antimalarial activity against chloroquine-sensitive Plasmodium falciparum 3D7 after 72 hrs by SYBR Green assay. Conditions: 3D7, 72 h.
Data set [4] relates to Plasmodium yoelii. In words: Antiplasmodial activity as reduced parasitaemia against chloroquine-resistant Plasmodium yoelii N67 infected Swiss mice (Mus musculus) at 50 mg/kg/day after 4 days. Format: functional. More on the design: scale not given: the % may be the effect or the level left. In a few lines:
(§2)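 Swiss mice inoculated on day 0 with 1×10⁶ P. yoelii N-67 parasitized RBC. Groups of five received 50 mg/kg/day intraperitoneally, once daily on days 0–3, as aqueous suspensions with a few drops of Tween 80. Parasitaemia read from thin blood smears. Percent suppression calculated from the group mean against untreated infected controls.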

The subject of data set [5] is Plasmodium yoelii. In words: Antiplasmodial activity as reduced parasitaemia against chloroquine-resistant Plasmodium yoelii N67 infected Swiss mice (Mus musculus) at 50 mg/kg/day intraperitoneal dose after 10 days. More on the design: scale not given: the % may be the effect or the level left. Format: functional. In a few lines:
as §2

In the case of `CCN(CC)CCCC(C)Nc1ccnc2cc(Cl)ccc12` (centres undefined) [CHLOROQUINE], the Activity in the data set with Plasmodium yoelii [1] was 99.05%; in the data set on Plasmodium yoelii [2], 73.92%.
Turning to `O=C1C(=O)N(c2ccccc2Cl)C(=S)N1CCCNc1ccnc2cc(Cl)ccc12`, the selectivity ratio in data set [3] was determined as 122. Besides, in the data set with Plasmodium falciparum, the half-inhibitory concentration (IC50) – broadly, the concentration that inhibits the measured activity by half – worked out at 0.0397 µg/mL (≈ 0.0864 µM).
`CCCC/N=C1\SC(=O)C(=O)N1CCCNc1ccnc2cc(Cl)ccc12`: in data set [3], the selectivity ratio came out at 256. This compound gave an IC50 in the data set with Plasmodium falciparum of 0.011 µg/mL (≈ 0.0272 µM).
As to `O=C1S/C(=N\c2ccccc2)N(CCCNc2ccnc3cc(Cl)ccc23)C1=O`, the selectivity ratio in data set [3] was 637. In the data set with Plasmodium falciparum, this compound displayed an IC50 of 0.011 µg/mL (≈ 0.026 µM).
For `C=CCNC(=S)NCCNc1ccnc2cc(Cl)ccc12` the same measures were 668 and 0.0261 µg/mL (≈ 0.0814 µM).
For `O=C1C(=O)N(c2ccccc2)C(=S)N1CCCNc1ccnc2cc(Cl)ccc12`, the selectivity ratio in data set [3] was 65.5. Further, the half-inhibitory concentration (IC50) in the data set with Plasmodium falciparum came to 0.151 µg/mL (≈ 0.354 µM).
On the same counts, the results for `CCCCN1C(=O)C(=O)N(CCNc2ccnc3cc(Cl)ccc23)C1=S` are 406 and 0.0331 µg/mL (≈ 0.0846 µM).
On to `CCCCNC(=S)NCCNc1ccnc2cc(Cl)ccc12`, for which the selectivity ratio in data set [3] turned out to be 750. The Activity in the data set on Plasmodium yoelii [4] turned out to be 99.27%; with Plasmodium yoelii [5] it was 50.5%. In the data set on Plasmodium falciparum, this compound showed a half-inhibitory concentration (IC50) of 0.00607 µg/mL (≈ 0.018 µM).
Consider `O=C1C(=O)N(c2ccccc2Cl)C(=S)N1CCNc1ccnc2cc(Cl)ccc12`, for which the selectivity ratio in data set [3] stood at 3.36. Moreover, the concentration for half-maximal inhibition (IC50) with Plasmodium falciparum was 0.199 µg/mL (≈ 0.448 µM).
As for `CCCC/N=C1\SC(=O)C(=O)N1CCNc1ccnc2cc(Cl)ccc12`, in data set [3], the selectivity ratio turned out to be 480. In the data set on Plasmodium falciparum, this compound gave an IC50 of 0.0174 µg/mL (≈ 0.0446 µM).
`O=C1C(=O)N(c2ccccc2)C(=S)N1CCNc1ccnc2cc(Cl)ccc12`: in data set [3], the selectivity ratio worked out at 118. Besides, the IC50 with Plasmodium falciparum was 0.119 µg/mL (≈ 0.29 µM).
For `C=CCNC(=S)NCCCNc1ccnc2cc(Cl)ccc12`, in data set [3], the selectivity ratio is 582. The compound further yielded a 50% inhibitory concentration (IC50) with Plasmodium falciparum of 0.042 µg/mL (≈ 0.125 µM).
Turning to `O=C1S/C(=N\c2ccccc2Cl)N(CCCNc2ccnc3cc(Cl)ccc23)C1=O`, the selectivity ratio in data set [3] came out at 434. The compound further yielded a half-inhibitory concentration (IC50) in the data set on Plasmodium falciparum of 0.0175 µg/mL (≈ 0.0381 µM).
`S=C(NCCCNc1ccnc2cc(Cl)ccc12)Nc1ccccc1Cl`: the selectivity ratio in data set [3] is 1110. This compound yielded an Activity in the data set with Plasmodium yoelii [4] of 16.82%. Further, the half-inhibitory concentration (IC50) in the data set with Plasmodium falciparum turned out to be 0.0102 µg/mL (≈ 0.0251 µM).
For the compound `C=CCN1C(=O)C(=O)N(CCCNc2ccnc3cc(Cl)ccc23)C1=S`, the selectivity ratio in data set [3] amounted to 80.4. Further, 0.0548 µg/mL (≈ 0.141 µM) corresponded to half-maximal inhibition in the data set with Plasmodium falciparum (IC50).
As for `C=CCN1C(=O)C(=O)N(CCNc2ccnc3cc(Cl)ccc23)C1=S`, in data set [3], the selectivity ratio came to 141. The compound also registered an IC50 in the data set on Plasmodium falciparum of 0.104 µg/mL (≈ 0.278 µM).
Take `CCCCN1C(=O)C(=O)N(CCCNc2ccnc3cc(Cl)ccc23)C1=S`: in data set [3], the selectivity ratio worked out at 27.2. The 50% inhibitory concentration (IC50) with Plasmodium falciparum was determined as 0.0697 µg/mL (≈ 0.172 µM).
As for `C=CC/N=C1\SC(=O)C(=O)N1CCCNc1ccnc2cc(Cl)ccc12`, in data set [3], the selectivity ratio came to 475. For the same compound, half-maximal inhibition in the data set on Plasmodium falciparum (IC50) was put at 0.112 µg/mL (≈ 0.287 µM).
As for `CCCCNC(=S)NCCCNc1ccnc2cc(Cl)ccc12`, the selectivity ratio in data set [3] was 600. The compound also displayed an IC50 in the data set with Plasmodium falciparum of 0.0118 µg/mL (≈ 0.0337 µM).
Regarding `S=C(NCCNc1ccnc2cc(Cl)ccc12)Nc1ccccc1`, the selectivity ratio in data set [3] is 997. Besides, the 50% inhibitory concentration (IC50) in the data set with Plasmodium falciparum came to 0.00922 µg/mL (≈ 0.0258 µM).
For `S=C(NCCNc1ccnc2cc(Cl)ccc12)Nc1ccccc1Cl` the same measures were 332 and 0.0205 µg/mL (≈ 0.0524 µM).
For the compound `S=C(NCCCNc1ccnc2cc(Cl)ccc12)Nc1ccccc1`, the selectivity ratio in data set [3] turned out to be 968. For the same compound, in the data set with Plasmodium falciparum, half-maximal inhibition (IC50) required 0.01 µg/mL (≈ 0.027 µM).
As to `O=C1S/C(=N\c2ccccc2Cl)N(CCNc2ccnc3cc(Cl)ccc23)C1=O`, the selectivity ratio in data set [3] is 543. The compound also came in with an Activity in the data set with Plasmodium yoelii [4] of 5.45%. In the data set with Plasmodium falciparum, this compound displayed an IC50 of 0.0121 µg/mL (≈ 0.0272 µM).
On to `C=CC/N=C1\SC(=O)C(=O)N1CCNc1ccnc2cc(Cl)ccc12`, for which the selectivity ratio in data set [3] was determined as 603. Besides, in the data set on Plasmodium falciparum, half-maximal inhibition (IC50) required 0.0324 µg/mL (≈ 0.0865 µM).
For the compound `O=C1S/C(=N\c2ccccc2)N(CCNc2ccnc3cc(Cl)ccc23)C1=O`, the selectivity ratio in data set [3] is 605. This compound also showed an IC50 in the data set on Plasmodium falciparum of 0.0295 µg/mL (≈ 0.0718 µM).

The values above are taken from ChEMBL document CHEMBL1138607, “Synthesis of novel thiourea, thiazolidinedione and thioparabanic acid derivatives of 4-aminoquinoline as potent antimalarials” (Bioorg Med Chem Lett, 2009).
